We go through one molecule from publication PMC12694607 (RSC Chemical Biology, 2025).

≈ marks a conversion by molar mass, not a printed value. Non-standard residues stand in square brackets, D forms with d. Residues, ends and D or L forms follow the SMILES beside them. *: point of attachment. FITC = O=C1OC2(c3ccc(O)cc3Oc3cc(O)ccc32)c2ccc(NC(=S)*)cc21; Pra = C#CC[C@H](N)C(=O)O; βAla = NCCC(=O)O

The data set can be described thus: Dynamic light scattering. It counts as physicochemical. Conditions: PBS with 1% DMSO. The method in brief: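 Salicylaldehyde-tagged peptide and its alkyne precursor were dissolved in DMSO at several concentrations, then diluted 1:100 into PBS. Final samples were 5 µM, 125 nM and 10 nM in PBS (+1% DMSO). Aggregation was assessed by dynamic light scattering.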

In the case of `C#CC[C@H](NC(=O)[C@H](Cc1ccccc1)NC(=O)CCNC(=S)Nc1ccc2c(c1)C(=O)OC21c2ccc(O)cc2Oc2cc(O)ccc21)C(=O)N[C@@H](C)C(=O)N[C@@H](CC(C)C)C(=O)N[C@@H](CC(=O)O)C(=O)N[C@@H](Cc1c[nH]c2ccccc12)C(=O)N[C@@H](CO)C(=O)N[C@@H](Cc1c[nH]c2ccccc12)C(=O)N[C@@H](CC(C)C)C(=O)N[C@@H](CCC(N)=O)C(=O)N[C@H](C(=O)N[C@@H](CCC(=O)O)C(N)=O)[C@@H](C)O` [Compound 6] ({FITC-βAla}-F[Pra]ALDWSWLQTE-NH2), the kinetic solubility stood at 0.125 µM (≈ 0.244 µg/mL).
